Test results reported in ChEMBL document CHEMBL3421591, “Improved Synthesis of Biotinol-5'-AMP: Implications for Antibacterial Discovery” (ACS Med Chem Lett, 2015).
Converted amounts (≈) assume the structure as drawn. The source made the active and inactive calls. The calls are words filed in the database; no cut-off is given here.

Tests used:
[1] = test system: Mycobacterium tuberculosis; experiment: Antimicrobial activity against Mycobacterium tuberculosis H37Rv after 16 to 20 hrs by two-fold microdilution broth method; assay type: functional
[2] = test system: Mycobacterium tuberculosis; experiment: Antimicrobial activity against Mycobacterium tuberculosis 37892293 after 16 to 20 hrs by two-fold microdilution broth method; assay type: functional
[3] = test system: Mycobacterium tuberculosis; experiment: Antimicrobial activity against Mycobacterium tuberculosis 3688023 after 16 to 20 hrs by two-fold microdilution broth method; assay type: functional
Staphylococcus aureus [4] = experiment: Antimicrobial activity against methicillin-sensitive Staphylococcus aureus after 16 to 20 hrs by two-fold microdilution broth method; assay type: functional
Escherichia coli = experiment: Antimicrobial activity against Escherichia coli ATCC 25922 after 16 to 20 hrs by two-fold microdilution broth method; assay type: functional
Staphylococcus = experiment: Antimicrobial activity against coagulase-negative Staphylococcus after 16 to 20 hrs by two-fold microdilution broth method; assay type: functional
[5] = Inhibition of Klebsiella pneumonia recombinant BPL using 3H-biotin as substrate after 10 mins by liquid scintillation counting analysis; design: species or system Klebsiella pneumoniae; settings: read-out: Ki(app)
How it was run: (§1)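 In vitro biotinylation assay measuring radiolabeled biotin incorporation onto an acceptor protein by each recombinant BPL, run at varying inhibitor concentrations. Apparent Ki was fitted with the Morrison tight-binding equation, accounting for the BPL concentration in the assay. It was then extrapolated using each enzyme's apparent K_M for biotin, assuming inhibition competitive with biotin.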

[6] = Inhibition of Staphylococcus aureus recombinant BPL using 3H-biotin as substrate after 10 mins by liquid scintillation counting analysis; settings: read-out: Ki(app); how it was run: as §1
[7] = Cytotoxicity against human HepG2 cells after 24 to 48 hrs by WST-1 assay; assay type: cell-based
[8] = Inhibition of Acinetobacter calcoaceticus recombinant BPL using 3H-biotin as substrate after 10 mins by liquid scintillation counting analysis; settings: read-out: Ki(app); how it was run: as §1
[9] = Inhibition of Mycobacterium tuberculosis recombinant BPL using 3H-biotin as substrate after 10 mins by liquid scintillation counting analysis; settings: read-out: Ki(app)
How it was run: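 Recombinant BPL activity was measured as radiolabelled biotin incorporated onto an acceptor protein, across a range of inhibitor concentrations. Apparent Ki came from the Morrison tight-binding equation, because Ki values lay within 10-fold of the BPL concentration used. Binding was treated as competitive with biotin, so values were extrapolated using the apparent KM for biotin.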

Staphylococcus aureus [10] = experiment: Antimicrobial activity against methicillin-resistant Staphylococcus aureus after 16 to 20 hrs by two-fold microdilution broth method; assay type: functional
Enterococcus faecium = experiment: Antimicrobial activity against Enterococcus faecium after 16 to 20 hrs by two-fold microdilution broth method; assay type: functional
Enterococcus faecalis = experiment: Antimicrobial activity against Enterococcus faecalis after 16 to 20 hrs by two-fold microdilution broth method; assay type: functional
Staphylococcus aureus [11] = experiment: Competitive inhibition of Staphylococcus aureus recombinant BPL using 3H-biotin as substrate by Lineweaver-Burk plot analysis
How it was run: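 S. aureus BPL biotinylation with ³H-biotin: enzyme velocity measured across varying biotin concentrations at inhibitor 0, 20, 100 and 200 nM. Double-reciprocal Lineweaver–Burk plots of 1/velocity vs 1/biotin were used to define the inhibition mode, with K_M and V_max compared across inhibitor levels. Points are mean ± SEM of three replicates.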

Which results are given for `Nc1ncnc2c1ncn2[C@@H]1O[C@H](CNS(=O)(=O)NC(=O)CCCC[C@@H]2SC[C@@H]3NC(=O)N[C@@H]32)[C@@H](O)[C@H]1O`?
MIC [1]: 0.1 µg/mL (≈ 0.175 µM); MIC [2]: 0.1 µg/mL (≈ 0.175 µM); MIC [3]: 0.1 µg/mL (≈ 0.175 µM)

Which results are given for `Nc1ncnc2c1ncn2[C@@H]1O[C@H](COP(=O)(O)OCCCCC[C@@H]2SC[C@@H]3NC(=O)N[C@@H]32)[C@@H](O)[C@H]1O`?
MIC (Staphylococcus aureus [4]): 2 µg/mL (≈ 3.57 µM); MIC [1]: 2.5 µg/mL (≈ 4.47 µM); MIC (Escherichia coli): > 128 µg/mL; MIC (Staphylococcus): 1 µg/mL (≈ 1.79 µM); Ki [5]: 482 nM; MIC [2]: 2.5 µg/mL (≈ 4.47 µM); MIC [3]: 0.5 µg/mL (≈ 0.894 µM); Ki [6]: 18 nM; CC50 [7]: > 200 µg/mL; Ki [8]: 461 nM; Ki [9]: 52 nM; MIC (Staphylococcus aureus [10]): 2 µg/mL (≈ 3.57 µM); MIC (Enterococcus faecium): > 128 µg/mL; MIC (Enterococcus faecalis): > 128 µg/mL; inhibition (Staphylococcus aureus [11]): Active
